The values below come from ChEMBL document CHEMBL1139842, “Effects of azaspiracid-1, a potent cytotoxic agent, on primary neuronal cultures. A structure-activity relationship study” (J Med Chem, 2007).

Activity calls are given as the source filed them. No cut-off for these calls is given here.

Data set [1] in a line: Effect on intracellular pH in presence of calcium in cerebellar granule cells at 1 uM. It counts as functional, cell-based. The conditions noted are these: Mus musculus. The essentials:
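530-nm emission ratio at 490/440 excitation from 25-30 cells per coverslip, converted to pH by nigericin in situ calibration (pH 6-9). Tested in calcium-free medium then after calcium restoration, or in calcium-containing medium; drug buffer pH 7.4.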

A short description of data set [2]: Decrease in intracellular pH in cerebellar granule cells in calcium free medium at 1 uM. Type of data set: functional. In outline: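 Single-cell imaging at 37 °C in an open-bath chamber, drug buffers at pH 7.4. Compound added in calcium-free buffer, then calcium restored, or added in calcium-containing buffer. Read-out is the 490/440 excitation ratio at 530 nm emission from 25-30 cells per coverslip, converted to pH by nigericin in situ calibration (pH 6-9). Three to five independent experiments, each in duplicate.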

Data set [3] can be described thus: Increase in cytosolic calcium concentration in cerebellar granule cells in presence of calcium at 1 uM. Type of data set: functional. As to conditions: Mus musculus. In outline: (§1)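 Cultured mouse cerebellar granule cells co-loaded with Fura-2 AM (1 µM) and BCECF-AM (0.5 µM), 10 min at 37 °C, imaged by epifluorescence microscopy in a 37 °C open-bath chamber. Compound applied in calcium-free buffer (pH 7.4) before calcium was restored, or added directly in calcium-containing medium. [Ca2+]c calibrated by the Grynkiewicz method. Means ± SEM of 3-4 experiments in duplicate.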

Data set [4] is described as follows: Increase in cytosolic calcium concentration in cerebellar granule cell in calcium free medium at 1 uM. The conditions noted are these: Mus musculus. Type of data set: functional, cell-based. The essentials: as §1
For data set [5], the system named is cerebellar granule cells (mouse). Kind of data set: Cytotoxicity against cerebellar granule neurons at 250 nM by MTT assay after 24 hrs. For orientation: Tetrazolium assays rely on reduction of a dye to a coloured formazan, in cell work by metabolically active cells.
For data set [6] the test system is unchanged. Nature of the data set: Increase in cytosolic calcium concentration in cerebellar granule cells in presence of calcium at 1 uM.
Data set [7] deals with COLO. Nature of the data set: Cytotoxicity against cerebellar granule neurons at 250 nM by MTT assay after 4 hrs. Type of data set: functional, Mus musculus. The essentials: (§2)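 Primary cerebellar granule cells from 7-day-old Swiss mice, cultured 8-11 days in KCl (25 mM) DMEM with 10% fetal calf serum and cytosine arabinoside. Exposed in culture medium to compound (0.5-250 nM range; fragments 250 nM) for 4, 8 or 24 h at 37 °C. Then MTT 500 µg/mL in Locke's buffer for 30 min, SDS lysis, formazan read at 590. IC50 given with 95% confidence intervals.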

Data set [8] can be described thus: Cytotoxicity against cerebellar granule neurons by MTT assay. As to conditions: mouse, cerebellar granule neurone. The essentials:
(§3)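 Primary cerebellar granule cells from 7-day-old Swiss mouse cerebella, cultured 8-11 days in DMEM with 25 mM KCl and 10% fetal calf serum; cytosine arabinoside (20 µM) against glia. Compound added in culture medium for 4, 8 or 24 h (0.5-250 nM range; fragments 24 h at 250 nM). MTT (500 µg/mL, 30 min, Locke's buffer), SDS lysis, formazan absorbance at 590. Means ± SEM.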

The nature of data set [9]: Cytotoxicity assessed as effect on viability of cerebellar granule neurons at 100 nM by MTT assay after 4 hrs. The arrangement: species or system Cerebellar granule neurone. The conditions noted are these: mouse, read-out: Activity. In outline: as §3
Data set [10] is described as follows: Cytotoxicity against cerebellar granule neurons by MTT assay after 8 hrs. The arrangement: species or system Mus musculus, Cerebellar granule neurone. In outline:
as §2

A short description of data set [11]: Cytotoxicity against cerebellar granule neurons by MTT assay after 24 hrs. Also noted: species or system Mus musculus, Cerebellar granule neurone. In outline:
as §2

[12] abbreviates: Mus musculus, Cerebellar granule neurone.
Setting [13] is: mouse, cerebellar granule neurone.

In the case of `C[C@@H]1CN[C@@]2(C[C@@H]3O[C@@]4(CC(=O)O)C[C@H](C)C[C@@H](O4)[C@@H]3O2)[C@H](C)C1`, the outcome in data set [1], in data set [2] (Mus musculus), in [3] and in [4] was inactive. This compound had an Activity in [5] of 84.95%.
Take `COC(=O)[C@@H](NC(=O)C[C@@]12C[C@@H](C)C[C@H](O1)[C@H]1O[C@]3(C[C@H]1O2)NC[C@H](C)C[C@@H]3C)c1ccccc1` (single isomer, unassigned): the outcome in data set [1], in [2] (Mus musculus), in data set [3] and in data set [4] was inactive. In addition, in [5], the Activity is on record as 90.49%.
Turning to `COC(=O)[C@@H](NC(=O)C[C@]12C[C@H](C)C[C@@H](O1)[C@@H]1O[C@@]3(C[C@@H]1O2)NC[C@@H](C)C[C@H]3C)c1ccccc1` (single isomer, unassigned), the outcome in data set [1], in [3] and in data set [4] was inactive. In data set [5], the Activity was determined as 90.02%.
In the case of `COC(=O)[C@H](NC(=O)C[C@]12C[C@H](C)C[C@@H](O1)[C@@H]1O[C@@]3(C[C@@H]1O2)NC[C@@H](C)C[C@H]3C)c1ccccc1`, the outcome in data set [1], in [2] (Mus musculus), in data set [3] and in [4] was inactive. Moreover, in data set [5], the Activity came to 99.4%.
For the compound `C[C@@H]1C[C@H]2O[C@H](CO)C[C@H]2O[C@]12CC[C@@]1(CC=C[C@H](/C=C/CCC(=O)O)O1)O2`, in [4], the outcome was inactive. Also, the Activity in data set [5] is reported as 102.59%; in [6], 130 nM.
`C=C(CO)[C@H]1O[C@@](O)([C@@H](O)[C@H]2C[C@@H]3O[C@]4(CC[C@@]5(CC=C[C@H](/C=C/CCC(=O)O)O5)O4)[C@@H](C)C[C@@H]3O2)[C@H](C)C[C@@H]1C`: the result in data set [4] was inactive. Also, the results for the Activity in data set [5] and in data set [6] were 100.57% and 250 nM, respectively.
In the case of `C[C@H]1C[C@H]2O[C@H](CO)C[C@H]2O[C@]12CC[C@@]1(CC=C[C@H](/C=C/CCC(=O)O)O1)O2`, the Activity came out at 98.29% in data set [5] and 150 nM in data set [6].
Turning to `C=C(C[C@]12C[C@@H](C)C[C@H](O1)[C@H]1O[C@]3(C[C@H]1O2)NC[C@H](C)C[C@@H]3C)[C@H]1O[C@@](O)([C@H](O)[C@@H]2C[C@H]3O[C@@]4(CC[C@]5(CC=C[C@@H](/C=C/CCC(=O)O)O5)O4)[C@H](C)C[C@H]3O2)[C@H](C)C[C@@H]1C`, the result in data set [1] and in data set [4] was inactive. Moreover, the Activity in data set [7] was 40%; in data set [2], -0.15; in data set [8], “Dose-dependent effect and tde”; in data set [10] (setting [13]), 90%; in data set [11] (setting [13]), 85%. Besides, the result in data set [3] was Active. Also, in data set [9], the viability at 4 h, 0.1 µM came out at 40%. The values for the IC50 in data set [10] (setting [12]) and in [11] (setting [12]) were 32 nM and 0.87 nM, respectively.
Consider `C[C@H]1CN[C@]2(C[C@H]3O[C@]4(CC(=O)O)C[C@@H](C)C[C@H](O4)[C@H]3O2)[C@@H](C)C1` (single isomer, unassigned), for which the result in [1], in data set [2] (Mus musculus), in [3] and in data set [4] was inactive. In [5], this compound had an Activity of 110.15%.
Turning to `C[C@@H]1C[C@H]2O[C@H](CO)C[C@H]2O[C@@]12CC[C@]1(CC=C[C@@H](/C=C/CCC(=O)O)O1)O2`, the outcome in data set [4] was inactive. Besides, the Activity was 100.32% in data set [5] and 100 nM in data set [6].
Regarding `COC(=O)[C@H](NC(=O)C[C@@]12C[C@@H](C)C[C@H](O1)[C@H]1O[C@]3(C[C@H]1O2)NC[C@H](C)C[C@@H]3C)c1ccccc1`, the outcome in data set [1], in data set [2] (Mus musculus), in data set [3] and in data set [4] was inactive. The compound further had an Activity in data set [5] of 99.25%.
Consider `C[C@H]1C[C@@H]2O[C@@H](CO)C[C@@H]2O[C@]12CC[C@@]1(CC=C[C@H](/C=C/CCC(=O)O)O1)O2`, for which the results for the Activity in data set [5] and in data set [6] were 83.66% and 150 nM, respectively.
For `C=C(CO)[C@H]1O[C@@](O)([C@H](O)[C@@H]2C[C@H]3O[C@@]4(CC[C@]5(CC=C[C@@H](/C=C/CCC(=O)O)O5)O4)[C@H](C)C[C@H]3O2)[C@H](C)C[C@@H]1C`, the Activity is recorded as 99.09% in data set [5] and 200 nM in data set [6].
